Reference: ChEMBL document CHEMBL3393024, “Multidrug resistance-reversal effects of resin glycosides from Dichondra repens” (Bioorg Med Chem Lett, 2015)

Tests used:
[1] = Cytotoxicity against human KB/VCR cells after 72 hrs by SRB method; format: functional, cell-based
[2] = Cytotoxicity against human KB/VCR cells at 10 uM after 72 hrs by SRB method; format: functional
[3] = Cytotoxicity against human KB/VCR cells at 25 uM after 72 hrs by SRB method; format: functional
Method in brief: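 Test sample was given alone at 25 µM, and cytotoxicity was expressed as percent inhibition ratio.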

[4] = Resistance factor, ratio of vincristine IC50 to vincristine IC50 in presence of compound for human KB/VCR cells; format: functional
Method in brief: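 Vincristine was serially diluted from 0.125 to 1 µM and tested with or without 25 µM test sample. Resistance factor is the vincristine IC50 alone divided by the vincristine IC50 with sample.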

Structure (SMILES)	IC50 [1]	inhibition at 10 µM [2]	inhibition at 25 µM [3]	Ratio IC50 [4]
CC[C@]1(O)C[C@H]2CN(CCc3c([nH]c4ccccc34)[C@@](C(=O)OC)(c3cc4c(cc3OC)N(C=O)[C@H]3[C@@](O)(C(=O)OC)[C@H](OC(C)=O)[C@]5(CC)C=CCN6CC[C@]43[C@@H]65)C2)C1 [VINCRISTINE]	570 nM	–	–	–
COc1ccc(CCN(C)CCCC(C#N)(c2ccc(OC)c(OC)c2)C(C)C)cc1OC (configuration not stated)	–	0.45%	–	–
CCCCC[C@@H](CCCCCCC[C@H](O)CC(=O)O)O[C@@H]1O[C@H](CO[C@@H]2O[C@@H](C)[C@H](O)[C@@H](O)[C@H]2OC(=O)[C@H](C)[C@@H](C)O)[C@@H](O)[C@H](O)[C@H]1O[C@@H]1O[C@H](CO)[C@@H](O[C@@H]2O[C@@H](C)[C@H](O)[C@@H](OC(=O)[C@H](C)[C@@H](C)O)[C@H]2O)[C@H](O)[C@H]1O	–	–	0.83%	1.32
CCC[C@H](O)CCCCCCCCCC(=O)O[C@H]1[C@H](O[C@H]2C(O)O[C@H](CO)[C@@H](O)[C@@H]2O)O[C@@H](C)[C@@H](OC(=O)[C@H](C)[C@@H](C)O)[C@H]1O[C@@H]1O[C@@H](C)[C@H](O)[C@@H](O)[C@H]1O (some centres not stated)	–	–	1.64%	1.03
CCCCC[C@H](O)CCCCCCCC(=O)O[C@H]1[C@H](O[C@H]2C(O)O[C@H](COC(C)=O)[C@@H](O)[C@@H]2O)O[C@@H](C)[C@@H](OC(=O)[C@H](C)[C@@H](C)O)[C@H]1O[C@@H]1O[C@@H](C)[C@H](O)[C@@H](O)[C@H]1O (some centres not stated)	–	–	0.85%	1.36
CCCCC[C@H](O)CCCCCCCCCC(=O)O[C@H]1[C@H](O[C@H]2C(O)O[C@H](CO)[C@@H](O)[C@@H]2O)O[C@@H](C)[C@H](OC(=O)[C@H](C)[C@@H](C)O)[C@H]1O[C@@H]1O[C@@H](C)[C@H](O)[C@@H](O)[C@H]1O (some centres not stated)	–	–	1.35%	1.78
CCCCC[C@@H](CCCCCCCCCC(=O)O)O[C@@H]1O[C@H](CO[C@@H]2O[C@@H](C)[C@H](O)[C@@H](O)[C@H]2OC(=O)[C@H](C)[C@@H](C)O)[C@@H](O)[C@H](O)[C@H]1O[C@@H]1O[C@H](CO)[C@@H](O[C@@H]2O[C@@H](C)[C@H](O)[C@@H](OC(=O)[C@H](C)[C@@H](C)O)[C@H]2O)[C@H](O)[C@H]1O	–	–	2.52%	1.19
